Assay results taken from ChEMBL document CHEMBL3044956, “Nematicidal and antifungal activities of annonaceous acetogenins from Annona squamosa against various plant pathogens” (J Agric Food Chem, 2011).
In brackets after ≈: the same amount, converted by molar mass.

How the values were obtained:
Format in all cases: functional
[1] = system: Bursaphelenchus xylophilus; test: Nematicidal activity against second juvenile stage (J2) of Bursaphelenchus xylophilus assessed as mortality at >0.33 ug/ml after 2 days by microtiter plate assay method (Beneficial crop Pine)
Procedure, shortened: (§1)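 Pine wood nematodes reared on B. cinerea mycelia on PDA for 7 days at 28 °C. J2s collected in 0.01% Triton X-100 water and tested in microtiter plates. Compounds in DMSO or MeOH, solvent ≤1%; solvent-only controls. Concentrations 0.004–1 μg/mL. Mortality Abbott-corrected; LC50 by probit. Two runs, three replicates each.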

[2] = system: Bursaphelenchus xylophilus; test: Nematicidal activity against second juvenile stage (J2) of Bursaphelenchus xylophilus assessed as mortality after 2 days by microtiter plate assay method (Beneficial crop Pine); conditions: 48 h; procedure, shortened: as §1
[3] = system: Meloidogyne incognita; test: Nematicidal activity against second juvenile stage (J2) of Meloidogyne incognita (root-knot nematode) assessed as mortality incubated in the dark at 28 degC after 3 days by light microscopy (benficial crop Tomato); conditions: 72 h
Procedure, shortened: (§2)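 M. incognita eggs taken from infected tomato roots with hypochlorite and J2s hatched in Baermann funnels at 28 °C. J2s from the first 3 days kept in 0.01% Tween 20 water and used within 24 h. About 100 J2s per well; stock added 1:100 in DMSO or MeOH (≤1%). Plates kept shaking in the dark at 28 °C, scored by microscope at 1, 2 and 3 days. Mortality Abbott-corrected. Two runs, three replicates each.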

[4] = system: Meloidogyne incognita; test: Nematicidal activity against second juvenile stage (J2) of Meloidogyne incognita (root-knot nematode) assessed as mortality incubated in the dark at 28 degC after 2 days by light microscopy (benficial crop Tomato); conditions: 48 h; procedure, shortened: as §2
[5] = system: Meloidogyne incognita; test: Nematicidal activity against second juvenile stage (J2) of Meloidogyne incognita (root-knot nematode) assessed as mortality incubated in the dark at 28 degC after 1 day by light microscopy (benficial crop Tomato); conditions: 24 h; procedure, shortened: as §2
[6] = system: Phytophthora infestans; test: In vivo antifungal activity against Phytophthora infestans zoospores infected tomato seedlings assessed as control of tomato late blight disease development at 2 ug/ml treated 1 day before spore inoculation measured 3 days after inoculation
Procedure, shortened: (§3)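 Potted seedlings sprayed to runoff with material dissolved in MeOH and diluted in 0.025% Tween 20 (5% MeOH); controls got the Tween/MeOH solution alone. Inoculated with spores or mycelial suspension 1 day later. Infected leaf or sheath area rated 3–7 days after inoculation; % control = 100(A−B)/A. Randomized complete block design, three replicates, run in duplicate; Tukey HSD.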

[7] = system: Phytophthora infestans; test: In vivo antifungal activity against Phytophthora infestans zoospores infected tomato seedlings assessed as control of tomato late blight disease development at 10 ug/ml treated 1 day before spore inoculation measured 3 days after inoculation; procedure, shortened: as §3
[8] = system: Colletotrichum coccodes; test: In vivo antifungal activity against Colletotrichum coccodes infected red pepper seedlings assessed as control of red pepper anthracnose development at 10 ug/ml treated 1 day before spore inoculation measured 3-7 days after inoculation; procedure, shortened: as §3
[9] = system: Colletotrichum coccodes; test: In vivo antifungal activity against Colletotrichum coccodes infected red pepper seedlings assessed as control of red pepper anthracnose development at 50 ug/ml treated 1 day before spore inoculation measured 3-7 days after inoculation; procedure, shortened: as §3
[10] = system: Botrytis cinerea; test: In vivo antifungal activity against Botryotinia fuckeliana infected in tomato seedlings assessed as control of tomato gray mold disease development at 5 ug/ml treated 1 day before spore inoculation measured 3-7 days after inoculation; procedure, shortened: as §3
[11] = system: Botrytis cinerea; test: In vivo antifungal activity against Botryotinia fuckeliana infected in tomato seedlings assessed as control of tomato gray mold disease development at 50 ug/ml treated 1 day before spore inoculation measured 3-7 days after inoculation; procedure, shortened: as §3
[12] = system: Puccinia recondita; test: In vivo antifungal activity against Puccinia recondita infected wheat seedlings assessed as reduction in wheat leaf rust disease symptoms development at 2 ug/ml treated 1 day before spore inoculation measured 7 days after inoculation; set-up: scale not given: the % may be the effect or the level left; procedure, shortened: as §3
[13] = system: Puccinia recondita; test: In vivo antifungal activity against Puccinia recondita infected wheat seedlings assessed as reduction in wheat leaf rust disease symptoms development at 10 ug/ml treated 1 day before spore inoculation measured 7 days after inoculation; set-up: scale not given: the % may be the effect or the level left; procedure, shortened: as §3
[14] = system: Rhizoctonia solani; test: In vivo antifungal activity against Rhizoctonia solani infected rice seedlings assessed as control of rice sheath blight disease development at 5 ug/ml treated 1 day before spore inoculation measured 3-7 days after inoculation; procedure, shortened: as §3
[15] = system: Rhizoctonia solani; test: In vivo antifungal activity against Rhizoctonia solani infected rice seedlings assessed as control of rice sheath blight disease development at 50 ug/ml treated 1 day before spore inoculation measured 3-7 days after inoculation; procedure, shortened: as §3

CCCCCCCCCC[C@H](O)[C@H]1CC[C@H]([C@H]2CC[C@H]([C@H](O)CCCCCCCCCCCCC3=C[C@H](C)OC3=O)O2)O1 [BULLANIN]
mortality [1]: 100%
LC50 [2]: 0.018 µg/mL

O=C/C=C/c1ccccc1 [CINNAMALDEHYDE]
LC50 [3]: 12.2 µg/mL (≈ 92.6 µM)
LC50 [4]: 13.9 µg/mL (≈ 105 µM)
LC50 [5]: 15.1 µg/mL (≈ 115 µM)

COc1ccc(C(=CC(=O)N2CCOCC2)c2ccc(Cl)cc2)cc1OC [DIMETHOMORPH]
Activity [6]: 85%
Activity [7]: 100%

N#Cc1sc2c(=O)c3ccccc3c(=O)c=2sc1C#N [DITHIANON]
Activity [8]: 20%
Activity [9]: 100%

N#Cc1c[nH]cc1-c1cccc2c1OC(F)(F)O2 [FLUDIOXONIL]
Activity [10]: 83%
Activity [11]: 100%

C[Si](Cn1cncn1)(c1ccc(F)cc1)c1ccc(F)cc1 [FLUSILAZOLE]
Activity [12]: 78%
Activity [13]: 100%

CCCCCCCCCC[C@@H](O)[C@H]1CC[C@H]([C@H]2CC[C@H]([C@H](O)CCCCCCCCCCCCC3=C[C@H](C)OC3=O)O2)O1 [ISODESAACETYLUVARICIN]
mortality [1]: 100%
LC50 [2]: 0.024 µg/mL

OCC1=C[C@H](N[C@H]2C[C@H](CO)[C@@H](O[C@@H]3O[C@H](CO)[C@@H](O)[C@H](O)[C@H]3O)[C@H](O)[C@H]2O)[C@H](O)[C@@H](O)[C@@H]1O [VALIDAMYCIN]
Activity [14]: 70%
Activity [15]: 100%
